Experimental data published in paper PMC4137555 (Methods in enzymology, 2011).
“And” between values parts separate entries of the source, which are not always exact repeats. Equal values may be shown once. Ends that are not written are not given here. Peptide text beside a SMILES is read from it. * marks the point of attachment. Dansyl = CN(C)c1cccc2c(S(=O)(=O)*)cccc12

T1: Tiam2 PDZ domain (Homo sapiens, UniProt Q8IVF5)
T1 sequence (Q8IVF5 890-976 limits assumed): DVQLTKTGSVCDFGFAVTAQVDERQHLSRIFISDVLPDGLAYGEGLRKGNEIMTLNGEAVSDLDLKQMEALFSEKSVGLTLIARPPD

T2: KP-4E-Sdc1 peptide
T2 chain: Dansyl-QEEYYA


Experiments:
[1] = biological target: Tiam1 PDZ domain (wild-type) (Homo sapiens, UniProt Q13009); assay type: binding; conditions: for Kd: SD; for ΔGb (free energy of binding): calculated from the dissociation constant, error by error propagation, 25 °C; for ΔΔGb: ΔΔGb = ΔGb(Core) − ΔGb(peptide); for Σ Singles: sum of the ΔΔGb of the two single-mutant peptides; for binding to the Tiam1 PDZ domain (in words): unpublished data of the authors
Chain of Tiam1 PDZ domain (wild-type) (Q13009 841-930 limits assumed): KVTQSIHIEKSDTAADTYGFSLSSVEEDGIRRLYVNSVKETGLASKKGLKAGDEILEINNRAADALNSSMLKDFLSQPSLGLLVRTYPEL
Procedure, shortened: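 His6-tagged Tiam1 PDZ domain expressed in E. coli BL21(DE3), purified by nickel-chelate and size-exclusion chromatography, tag removed with rTEV. N-terminally dansylated peptides (2 or 5 μM) in 20 mM PO4, 50 mM NaCl, 0.5 mM EDTA, pH 6.8, at 25 °C; PDZ added in 20–30 steps. Anisotropy read at λex 340/λem 555 nm and fit hyperbolically. Triplicate titrations, mean Kd ± standard deviation.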

Tiam2 PDZ domain = biological target: T1, Tiam2 PDZ domain; experiment: Peptide binding to the Tiam2 PDZ domain; conditions: unpublished data of the authors
Model peptide = conditions: cited from earlier work
KP-4E-Sdc1 peptide = biological target: T2, KP-4E-Sdc1 peptide; experiment: fluorescence anisotropy

Molecule	Kd [1]	ΔGb (free energy of binding) [1]	ΔΔGb [1]	further results
CN(C)c1cccc2c(S(=O)(=O)N[C@@H](CO)C(=O)N[C@@H](CO)C(=O)N[C@@H](CCC(N)=O)C(=O)N[C@@H](CCCCN)C(=O)N[C@@H](CCC(=O)O)C(=O)N[C@@H](Cc3ccc(O)cc3)C(=O)N[C@@H](Cc3ccc(O)cc3)C(=O)N[C@@H](Cc3ccccc3)C(=O)O)cccc12 [AP0F–Caspr4] (Dansyl-SSQKEYYF-OH)	89 ± 5 µM	-5.52 ± 0.06 kcal/mol	-0.17 ± 0.08 kcal/mol	–
CN(C)c1cccc2c(S(=O)(=O)N[C@@H](CCC(=O)O)C(=O)N[C@@H](CC(N)=O)C(=O)N[C@@H](CCC(N)=O)C(=O)N[C@@H](CCCCN)C(=O)N[C@@H](CCC(=O)O)C(=O)N[C@@H](Cc3ccc(O)cc3)C(=O)N[C@@H](Cc3ccccc3)C(=O)N[C@@H](Cc3ccccc3)C(=O)O)cccc12 [Caspr4] (Dansyl-ENQKEYFF-OH)	19 ± 0.4 µM	-6.43 ± 0.02 kcal/mol	-1.09 ± 0.05 kcal/mol	ΔΔΔGint (interaction energy, double-mutant cycle) ([1]; double-mutant cycle of evolved peptides: Core, two single mutants, double mutant): -0.51 kcal/mol and -0.51 ± 0.08 kcal/mol; Σ Singles [1]: -0.57 ± 0.09 kcal/mol; binding to the Tiam1 PDZ domain (in words) [1]: bound the Tiam1 PDZ domain; binding to the Tiam2 PDZ domain (in words) (Tiam2 PDZ domain): bound the PDZ domain tightly
C[C@H](NC(=O)[C@H](Cc1ccc(O)cc1)NC(=O)[C@H](Cc1ccc(O)cc1)NC(=O)[C@H](CCC(=O)O)NC(=O)[C@H](CCC(=O)O)NC(=O)[C@H](CCC(N)=O)NC(=O)[C@H](CO)NC(=O)[C@H](CO)NS(=O)(=O)c1cccc2c(N(C)C)cccc12)C(=O)O [KP−4E–Sdc1] (Dansyl-SSQEEYYA-OH)	40 ± 2 µM	-5.99 ± 0.06 kcal/mol	-0.65 ± 0.07 kcal/mol	–
NKDKEYYVCOOH [Neurexin1, reference compound]	–	–	–	binding to the Tiam2 PDZ domain (in words) (Tiam2 PDZ domain): bound the PDZ domain tightly
SSRKEYYACOOH [Model peptide, reference compound]	–	-5.38 ± 0.05 kcal/mol	–	–
Tiam1 PDZ (from UniProt Q13009)	–	–	–	Kd (Model peptide): 112 µM
Tiam1 PDZ (protein) VTQSIHIEKSDTAADTYGFSLSSVEEDGIRRLYVNSVKETGLASKKGLKAGDEILEINNRAADALNSSML	–	–	–	Kd (KP-4E-Sdc1 peptide): 40 µM

Continued, in another order:

Kd [1]	ΔGb (free energy of binding) [1]	ΔΔGb [1]	Molecule	further results
60.1 ± 0.6 µM	-5.75 ± 0.01 kcal/mol	-0.40 ± 0.05 kcal/mol	C[C@H](NC(=O)[C@H](Cc1ccccc1)NC(=O)[C@H](Cc1ccc(O)cc1)NC(=O)[C@H](CCC(=O)O)NC(=O)[C@H](CCCCN)NC(=O)[C@H](CCC(N)=O)NC(=O)[C@H](CO)NC(=O)[C@H](CO)NS(=O)(=O)c1cccc2c(N(C)C)cccc12)C(=O)O [YP−1F–Caspr4] (Dansyl-SSQKEYFA-OH)	–
106 ± 7 µM	-5.42 ± 0.07 kcal/mol	-0.07 ± 0.08 kcal/mol	C[C@H](NC(=O)[C@H](Cc1ccc(O)cc1)NC(=O)[C@H](Cc1ccccc1)NC(=O)[C@H](CCC(=O)O)NC(=O)[C@H](CCCCN)NC(=O)[C@H](CCC(N)=O)NC(=O)[C@H](CO)NC(=O)[C@H](CO)NS(=O)(=O)c1cccc2c(N(C)C)cccc12)C(=O)O [YP−2F–Sdc1] (Dansyl-SSQKEFYA-OH)	–
–	-6.23 ± 0.03 kcal/mol	-0.88 ± 0.06 kcal/mol	TKQEEFYACOOH [Syndecan1]	Σ Singles [1]: -0.71 ± 0.11 kcal/mol; binding to the Tiam1 PDZ domain (in words) [1]: bound the Tiam1 PDZ domain
